Experimental data from ChEMBL document CHEMBL4359903, “1,2,4-Oxadiazole derivatives targeting EGFR and c-Met degradation in TKI resistant NSCLC” (Eur J Med Chem, 2019).
Calls of active or inactive are those of the source. The calls are words filed in the database; no cut-off is given here.

Assays:
MDA-MB-231 = assay: Antiproliferative activity against human MDA-MB-231 cells assessed as reduction in cell viability incubated for 72 hrs by MTT assay; type: functional, cell-based; conditions: MDA-MB-231, 72 h
Summary of the method: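 MTT viability assay after 72 h of drug exposure. Cells seeded at 5000 per well in 10% FBS and left overnight, then treated in 5% FBS. MTT added for 1 h, dye dissolved in DMSO, absorbance read at 570 nm. Viability given relative to vehicle-treated cells.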

[1] = target: Epidermal growth factor receptor (Homo sapiens) (UniProt P00533); assay: Induction of EGFR degradation in human MDA-MB-231 cells assessed as reduction in EGFR expression incubated for 48 hrs by immunoblot analysis; type: cell-based
Summary of the method: (§1)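 After 48 h treatment, cells were scraped and lysed in 1% SDS, 50 mM Tris-HCl pH 8.0, 10 mM EDTA with protease and phosphatase inhibitors. Lysates sonicated, protein measured by BCA, equal amounts run on SDS-PAGE and blotted to nitrocellulose. Primary antibodies (EGFR, c-Met, S473-Akt, Akt, GAPDH) used at 1:1000 overnight at 4 °C, HRP secondaries at 1:5000, ECL detection.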

NCI-H1975 [2] = assay: Antiproliferative activity against human NCI-H1975 cells harbouring EGFR L858R/T790M double mutant assessed as reduction in cell viability incubated for 72 hrs by MTT assay; type: functional, cell-based; conditions: NCI-H1975, 72 h
[3] = Antiproliferative activity against human CL68 cells harbouring EGFR delE746-A750/T790M mutant assessed as reduction in cell viability incubated for 72 hrs by MTT assay; type: functional, cell-based
[4] = target: Epidermal growth factor receptor (Homo sapiens) (UniProt P00533); assay: Induction of EGFR degradation in wild type human A549 cells assessed as reduction in EGFR expression 0.2 to 0.6 uM incubated for 48 hrs by Western blot analysis; type: cell-based; summary of the method: as §1
[5] = tested on: Epidermal growth factor receptor (Homo sapiens), P00533 [UNDEFINED MUTATION]; assay: Induction of EGFR E746-A750 deletion mutant degradation in human PC9 cells assessed as reduction in EGFR expression at 0.2 to 0.6 uM incubated for 48 hrs by Western blot analysis; type: cell-based; summary of the method: as §1
[6] = tested on: Epidermal growth factor receptor (Homo sapiens), P00533 [UNDEFINED MUTATION]; assay: Induction of EGFR E746-A750 deletion/T790M mutant degradation in human CL68 cells assessed as reduction in EGFR expression at 0.2 to 0.6 uM incubated for 48 hrs by Western blot analysis; type: cell-based; summary of the method: as §1
[7] = target: Hepatocyte growth factor receptor (Homo sapiens) (UniProt P08581); assay: Induction of c-MET degradation in human PC9 cells harbouring EGFR delE746-A750 assessed as reduction in c-Met expression at 0.2 to 0.6 uM incubated for 48 hrs by Western blot analysis; type: cell-based; summary of the method: as §1
[8] = target: Hepatocyte growth factor receptor (Homo sapiens) (UniProt P08581); assay: Induction of c-MET degradation in human CL97 cells harbouring EGFR G719A/T790M assessed as reduction in c-Met expression at 0.2 to 0.6 uM incubated for 48 hrs by Western blot analysis; type: cell-based; summary of the method: as §1
[9] = tested on: Epidermal growth factor receptor (Homo sapiens), P00533 [UNDEFINED MUTATION]; assay: Induction of EGFR E746-A750 deletion mutant degradation in human PC9 cells assessed as reduction in Akt phosphorylation at 0.4 to 0.8 uM incubated for 48 hrs by Western blot analysis; type: cell-based; conditions: 0.2 to 0.6 uM, in the assay text read “0.2 to 0.6 uM” for “0.4 to 0.8 uM”; summary of the method: as §1
[10] = tested on: Epidermal growth factor receptor (Homo sapiens), P00533 [UNDEFINED MUTATION]; assay: Induction of EGFR E746-A750 deletion/T790M mutant degradation in human CL68 cells assessed as Akt phosphorylation at 0.4 to 0.8 uM incubated for 48 hrs by Western blot analysis; type: cell-based; summary of the method: as §1
[11] = tested on: Epidermal growth factor receptor (Homo sapiens), P00533 [G719A,T790M]; assay: Induction of EGFR G719A/T790M mutant degradation in human CL97 cells assessed as reduction in Akt phosphorylation at 0.4 to 0.8 uM incubated for 48 hrs by Western blot analysis; type: cell-based; summary of the method: as §1
A549 = assay: Cell cycle arrest in human A549 cells assessed as increase in accumulation of cells at G2/M phase at 0.2 to 0.6 uM incubated for 48 hrs by propidium iodide based flow cytometry; type: functional
Summary of the method: (§2)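 Cells plated at 3 × 10^5 per 6-cm dish and left overnight, then treated for 24 h and 48 h. Pellets fixed in 70% ethanol and stained with 40 µg/ml propidium iodide plus 20 µg/ml RNase A, 30 min on ice in the dark. DNA content read on a FACSCalibur flow cytometer.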

PC-9 = assay: Cell cycle arrest in human PC9 cells harbouring EGFR delE746-A750 […] assessed as increase in cells accumulation at G2/M phase at 0.4 to 0.8 uM incubated for 48 hrs by propidium iodide based flow cytometry; type: functional; summary of the method: as §2
CL97 = assay: Cell cycle arrest in human CL97 cells harbouring EGFR G719A/T790M mutant assessed as increase in cells accumulation at G2/M phase at 0.4 to 0.8 uM incubated for 48 hrs by propidium iodide based flow cytometry; type: functional; summary of the method: as §2
NCI-H1975 [12] = assay: (§3) Antitumor activity against human NCI-H1975 cells harbouring EGFR L858R/T790M double mutant xenografted in athymic Nude-Foxn1nu BALB/c mouse assessed as tumor growth inhibition at 50 mg/kg, po administered once daily via gavage for 20 days measured twice a week by caliper method relative to control; type: functional; conditions: 480 h, read-out: TGI
NCI-H1975 [13] = assay: Antitumor activity against human NCI-H1975 cells harbouring EGFR L858R/T790M double mutant xenografted in orally dosed athymic Nude-Foxn1nu BALB/c mouse assessed as tumor growth inhibition administered once daily via gavage for 20 days measured twice a week by caliper method; type: functional, organism-based
Summary of the method: (§4)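 Female Balb/c nude mice, 5 weeks old, injected subcutaneously in the right flank with 10^6 H1975 cells in 0.1 ml. Randomized at about 50 mm3, n = 8 per group. Gavaged once daily for 20 days with vehicle (10% DMSO/0.1% Tween 80/0.5% methylcellulose in sterile water) or 50 or 150 mg/kg. Calipers, V = width² × length × 0.52; volume and body weight twice weekly; Student's t-test.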

[14] = Toxicity in athymic Nude-Foxn1nu BALB/c mouse xenografted with human NCI-H1975 cells harbouring EGFR L858R/T790M double mutant assessed as body weight loss at 50 to 150 mg/kg, po administered once daily via gavage for 20 days measured twice a week; type: organism-based; conditions: in vivo, 480 h; summary of the method: as §4
NCI-H1975 [15] = assay: Antitumor activity against human NCI-H1975 cells harbouring EGFR L858R/T790M double mutant xenografted in athymic Nude-Foxn1nu BALB/c mouse assessed as reduction in EGFR expression in tumor lysates administered once daily via oral gavage for 20 days measured on day 20 by Western blot analysis; type: functional; conditions: Neoplasm, Lysate
Summary of the method: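 H1975 xenografts in nude mice gavaged daily for 20 days with vehicle, 50 or 150 mg/kg. At study end mice were killed by CO2, and tumor lysates from four representative tumors per group were immunoblotted for EGFR and c-Met. Band intensities quantified by densitometry.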

NCI-H1975 [16] = assay: as §3, with “days in presence of gefitinib” for “days”; type: functional; conditions: 480 h, read-out: TGI
Summary of the method: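 H1975 subcutaneous xenografts in female nude mice, randomized at about 50 mm3, n = 8 per group. Four arms gavaged once daily for 20 days: vehicle, gefitinib 50 mg/kg, test agent 50 mg/kg, or both at 50 mg/kg each. Tumor volume by calipers (width² × length × 0.52), measured twice weekly.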

Chain of Hepatocyte growth factor receptor (Homo sapiens) (P08581 whole entry): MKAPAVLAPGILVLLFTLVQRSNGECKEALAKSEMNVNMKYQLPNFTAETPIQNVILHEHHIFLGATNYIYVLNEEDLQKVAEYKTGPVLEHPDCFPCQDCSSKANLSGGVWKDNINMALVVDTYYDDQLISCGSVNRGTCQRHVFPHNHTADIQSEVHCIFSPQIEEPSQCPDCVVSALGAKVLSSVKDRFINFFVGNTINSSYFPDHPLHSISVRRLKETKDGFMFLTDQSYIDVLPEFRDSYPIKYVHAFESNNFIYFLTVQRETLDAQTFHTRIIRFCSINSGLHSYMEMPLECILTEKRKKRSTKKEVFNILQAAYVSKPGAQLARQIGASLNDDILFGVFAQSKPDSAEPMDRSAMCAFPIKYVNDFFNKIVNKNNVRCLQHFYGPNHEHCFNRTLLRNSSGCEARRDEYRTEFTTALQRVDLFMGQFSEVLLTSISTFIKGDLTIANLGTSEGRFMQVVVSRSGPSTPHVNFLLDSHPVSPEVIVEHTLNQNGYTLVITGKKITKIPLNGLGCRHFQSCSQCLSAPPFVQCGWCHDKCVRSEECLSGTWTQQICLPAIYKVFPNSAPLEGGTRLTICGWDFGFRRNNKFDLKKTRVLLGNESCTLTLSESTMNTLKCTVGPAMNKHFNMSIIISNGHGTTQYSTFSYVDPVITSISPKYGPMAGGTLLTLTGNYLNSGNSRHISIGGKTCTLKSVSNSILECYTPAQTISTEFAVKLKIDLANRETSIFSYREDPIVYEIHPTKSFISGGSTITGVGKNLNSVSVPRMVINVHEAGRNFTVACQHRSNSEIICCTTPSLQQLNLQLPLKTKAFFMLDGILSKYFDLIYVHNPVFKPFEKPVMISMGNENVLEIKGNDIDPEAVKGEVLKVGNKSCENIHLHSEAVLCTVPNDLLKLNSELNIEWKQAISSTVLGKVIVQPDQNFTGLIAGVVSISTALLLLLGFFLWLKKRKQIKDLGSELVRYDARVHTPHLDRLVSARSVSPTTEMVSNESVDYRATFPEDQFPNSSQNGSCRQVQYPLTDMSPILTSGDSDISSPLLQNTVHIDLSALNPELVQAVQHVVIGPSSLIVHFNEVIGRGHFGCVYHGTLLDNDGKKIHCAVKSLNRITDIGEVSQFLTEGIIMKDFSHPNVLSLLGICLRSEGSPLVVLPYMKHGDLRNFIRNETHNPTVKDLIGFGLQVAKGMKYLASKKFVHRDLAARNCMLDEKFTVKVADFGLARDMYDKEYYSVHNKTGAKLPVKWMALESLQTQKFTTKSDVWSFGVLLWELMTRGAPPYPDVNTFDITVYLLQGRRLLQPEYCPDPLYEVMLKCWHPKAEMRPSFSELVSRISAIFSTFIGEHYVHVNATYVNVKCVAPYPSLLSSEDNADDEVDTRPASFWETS

For `O=C(Nc1cccc(-c2nc(-c3ccc(NC(=O)c4cccnc4)cc3Cl)no2)c1)Nc1ccc(NC(=O)C2CC2)c(C(F)(F)F)c1`, which IC50 (MDA-MB-231) is on record?
The IC50 was 200 nM.

What about the Activity [1] of the same compound?
The Activity was “Active”.

What about the IC50 (NCI-H1975 [2]) of the same compound?
Its IC50 is 300 nM.

What about the IC50 [3] of the same compound?
The IC50 was 400 nM.

And the Activity [4]?
Its Activity is “Active”.

And the Activity [5]?
The Activity was “Active”.

And the Activity [6]?
Its Activity is “Active”.

And the Activity [7]?
The Activity was “Active”.

What about the Activity [8] of the same compound?
The Activity was “Active”.

And the Activity [9]?
The Activity was “Active”.

And the Activity [10]?
Its Activity is “inactive”.

What about the Activity [11] of the same compound?
Its Activity is “Active”.

And the Activity (A549)?
The Activity was “Active”.

What about the Activity (PC-9) of the same compound?
The Activity was “Active”.

And the Activity (CL97)?
The Activity was “Active”.

What about the inhibition in vivo at 50 mg/kg (NCI-H1975 [12]) of the same compound?
Its inhibition in vivo at 50 mg/kg is 29 to 37%.

What about the TGI (NCI-H1975 [13]) of the same compound?
Its TGI is “Dose-dependent effect”.

And the Activity [14]?
Its Activity is “Non-Toxic”.

What about the Activity (NCI-H1975 [15]) of the same compound?
Its Activity is “Dose-dependent effect”.

What about the inhibition in vivo at 50 mg/kg (NCI-H1975 [16]) of the same compound?
Its inhibition in vivo at 50 mg/kg is 72%.
